How the values were obtained:
[1] = Antioxidant activity assessed as glutathione peroxidase-like activity in phosphate buffer measured as initial rate for the reduction of […] by GSH at 80 uM in presence of NADPH by coupled reductase assay; type: functional
Summary of the method: (§1)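 Coupled reductase assay in 100 mM potassium phosphate pH 7.5 at 25 °C: 2 mM GSH, 1 mM EDTA, 1.3 U/mL glutathione reductase, 0.4 mM NADPH, 80 µM selenium compound. Reaction started with 1.6 mM peroxide. Initial rate is taken from NADPH oxidation at 340 nm over the first 5–10% of reaction (ε 6.22 mM⁻¹cm⁻¹). Triplicate, mean ± SD.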

[2] = Antioxidant activity assessed as glutathione peroxidase-like activity in phosphate buffer measured as initial rate for the reduction of cumene hydroperoxide by GSH at 80 uM in presence of NADPH by coupled reductase assay; type: functional; summary of the method: as §1
[3] = Antioxidant activity assessed as glutathione peroxidase-like activity in phosphate buffer measured as initial rate for the reduction of tert-butyl hydroperoxide by GSH at 80 uM in presence of NADPH by coupled reductase assay; type: functional; summary of the method: as §1
[4] = Antioxidant activity assessed as H2O2 scavenging at 10 uM measured after 200 to 220 mins in presence of GSH and NADPH; type: functional
Summary of the method: (§2)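 Kinetic peroxide removal in 100 mM phosphate buffer pH 7.5 at 25 °C with 1 mM EDTA, 0.25 mM GSH, 0.50 mM NADPH, 1.3 U/mL glutathione reductase, 0.20 mM peroxide and 10 µM catalyst. NADPH consumption followed over time. Means of three independent experiments.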

[5] = Antioxidant activity assessed as t-BuOOH scavenging at 10 uM measured after 300 mins in presence of GSH and NADPH; type: functional; summary of the method: as §2
[6] = Antioxidant activity assessed as Cum-OOH scavenging at 10 uM measured after 300 mins in presence of GSH and NADPH; type: functional; summary of the method: as §2
[7] = Antioxidant activity assessed as AAPH radical scavenging activity preincubated for 10 mins followed by AAPH challenge measured as trolox equivalents measured at every min for 120 mins by ORAC-FL assay; type: functional
Summary of the method: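 ORAC-FL: compound diluted in 75 mM phosphate buffer pH 7.4, premixed with fluorescein (70 nM final) for 10 min at 37 °C, then AAPH added. Fluorescence (ex 485, em 520 nm) read each minute for 120 min. Net AUC versus blank is converted to Trolox equivalents using a Trolox standard curve (10–100 µM). Triplicates, at least three independent runs.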

[8] = Inhibition of Cu2+ induced aggregation of recombinant human amyloid beta (1 to 42) at 50 uM after 24 hrs by thioflavin-T based fluorescence assay
Summary of the method: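 Aβ1–42 (stock in 1% ammonium hydroxide), 25 µM final, with or without CuSO4 (25 µM) and compound (50 µM) in HEPES pH 6.6 with NaCl, incubated 24 h at 37 °C. Samples then diluted tenfold into 50 mM glycine-NaOH pH 8.0 containing 5 µM thioflavin T for fluorescence read-out.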

[9] = Permeability of the compound at 100 ug/ml measured after 10 hrs by PAMPA-BBB assay; type: ADME; conditions: read-out: Peff
Summary of the method: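 PAMPA-BBB: filter coated with porcine brain lipid in dodecane (20 mg/mL). Compound is dissolved in DMSO (5 mg/mL) and diluted 50-fold in PBS/EtOH 7:3 to 100 µg/mL in donor wells, with PBS/EtOH acceptor. Plates stand 10 h at 25 °C, then acceptor concentration is read by UV at five wavelengths, four wells, at least three runs. Pe is calculated by formula; assay validated with 13 reference drugs.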

[10] = Metal chelating activity of the compound assessed as Cu2+ complex formation by measuring maximum absorption wave length at 50 uM measured after 30 mins by UV-Vis spectrometry (reference value: 301 nm); type: functional
Summary of the method: (§3)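 Compound (50 µM final) with or without metal salt (CuSO4, FeSO4, FeCl3 or ZnCl2, 50 µM final) in 20 mM HEPES, 150 mM NaCl, pH 7.4. After 30 min, UV-vis absorption spectra are recorded at room temperature.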

[11] = Metal chelating activity of the compound assessed as Zn2+ complex formation by measuring maximum absorption wave length at 50 uM measured after 30 mins by UV-Vis spectrometry (reference value: 301 nm); type: functional; summary of the method: as §3
[12] = Metal chelating activity of the compound assessed as Fe2+ complex formation by measuring maximum absorption wave length at 50 uM measured after 30 mins by UV-Vis spectrometry (reference value: 301 nm); type: functional; summary of the method: as §3
[13] = Metal chelating activity of the compound assessed as Fe3+ complex formation by measuring maximum absorption wave length at 50 uM measured after 30 mins by UV-Vis spectrometry (reference value: 301 nm); type: functional; summary of the method: as §3

SMILES	Activity [1] [µM/min]	Activity [2] [µM/min]	Activity [3] [µM/min]	Activity [4] [%]	Activity [5] [%]	Activity [6] [%]	Activity (umolequiv/umol) [7]	inhibition [8] [%]	Papp at 10 h, 100 ug/ml [9] [×10⁻⁶ cm/s]	Activity [10] [nm]	Activity [11] [nm]	Activity [12] [nm]	Activity [13] [nm]
O=c1c2ccc(C(F)(F)F)cc2[se]n1-c1ccc2cccc(O)c2n1	64.2	16.1	10.6	–	–	–	–	–	–	–	–	–	–
O=c1c2ccc(Cl)cc2[se]n1-c1ccc2cccc(O)c2n1	45	23.3	7.1	–	–	–	–	–	–	–	–	–	–
O=c1c2c(F)cccc2[se]n1-c1ccc2cccc(O)c2n1	102	31.4	47.9	71	46	74	2.3	82	7.4	–	–	–	–
O=c1c2cc(C(F)(F)F)ccc2[se]n1-c1ccc2cccc(O)c2n1	69.9	5.6	8	–	–	–	–	–	–	–	–	–	–
O=c1c2ccccc2[se]n1-c1ccc2cccc(O)c2n1	49.9	17.1	14	–	–	–	–	–	–	–	–	–	–
O=c1c2ccccc2[se]n1-c1ccccc1	113	22.6	47.6	–	–	–	–	–	–	–	–	–	–
O=c1c2cc(O)ccc2[se]n1-c1ccc2cccc(O)c2n1	106	24.3	63.4	60	30	47	2.6	60	5.9	316	304	297	300
O=c1c2ccc(F)cc2[se]n1-c1ccc2cccc(O)c2n1	77.3	11.1	6.4	–	–	–	–	–	–	–	–	–	–
Oc1c(I)cc(Cl)c2cccnc12	–	–	–	–	–	–	0.5	87	–	–	–	–	–
O=c1c2c(Cl)cccc2[se]n1-c1ccc2cccc(O)c2n1	155	35.1	52.1	65	38	68	0.9	–	7.8	–	–	–	–
O=c1c2cccc(C(F)(F)F)c2[se]n1-c1ccc2cccc(O)c2n1	132	30	31.7	–	–	–	0.3	–	13.3	–	–	–	–
O=c1c2cccc(F)c2[se]n1-c1ccc2cccc(O)c2n1	152	24.1	55.5	62	31	66	3.6	–	11.1	–	–	–	–
O=c1c2cc(F)ccc2[se]n1-c1ccc2cccc(O)c2n1	64.3	15.9	20.4	–	–	–	–	–	–	–	–	–	–
O=c1c2c(C(F)(F)F)cccc2[se]n1-c1ccc2cccc(O)c2n1	161	31.7	62	68	67	77	0.2	79	10.1	–	–	–	–
O=c1c2cc(Cl)ccc2[se]n1-c1ccc2cccc(O)c2n1	45	23.9	6.9	–	–	–	–	–	–	–	–	–	–
